ChEMBL document CHEMBL1177638, “Synthesis of pyrrolo[3,2-h]quinolinones with good photochemotherapeutic activity and no DNA damage” (Bioorg Med Chem, 2010)
Activity calls are given as the source filed them. The rule behind the calls is not given here.

What was measured:
Jurkat [1] = assay: Phototoxicity against human Jurkat cells irradiated with 2.5 J/cm'2 after 72 hrs by MTT assay; type: functional, cell-based; conditions: light or radiation study
Procedure, shortened: (§1)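 Cells were seeded at 8 × 10³ and preincubated 18 h at 37 °C, 5% CO₂. Jurkat and K-562 grew in RPMI-1640, MCF-7 and NCTC-2544 in DMEM, and LoVo in Ham's F12, all with 10% FBS plus penicillin and streptomycin. Compounds in DMSO were diluted in HBSS, pH 7.2 (range 20–0.31; DMSO ≤1%) and applied 30 min at 37 °C. Wells were then UV-A irradiated (365 nm; 2.5 or 3.75 J/cm²), medium was replaced, and MTT was read after 72 h.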

Jurkat [2] = assay: Cell cycle arrest in human Jurkat cells assessed as accumulation in S phase at 1 uM irradiated with 20 J/cm'2 after 24 hrs by flow cytometry; type: functional
Procedure, shortened: (§2)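 Exponentially growing Jurkat cells (5 × 10⁵) were irradiated with compound present. Drug was removed, and cells were kept 24 h in RPMI-1640, fixed in ice-cold 70% ethanol, and treated overnight with RNAse (10 KU/mL) in PBS. Cells were stained with propidium iodide and run on a flow cytometer, with DNA content reported as the fraction of cells in each cycle phase.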

Jurkat [3] = assay: Induction of apoptosis in human Jurkat cells assessed as lysosomal dysfunction at 1 uM after 4 hrs post-irradiation with 2.5 J/cm'2 using acridine orange dye by flow cytometry; type: functional
Procedure, shortened: (§3)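 Jurkat cells were irradiated (2.5 J/cm²) with compound present and collected at 2 and 4 h. They were resuspended in RPMI-1640 containing acridine orange, and the percentage of red-fluorescent cells (intact lysosomes) was scored by flow cytometry. Values are mean ± SD of at least three independent experiments.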

Nucleic Acid [4] = assay: Binding affinity to salmon testes DNA assessed as intercalation by linear dichroism experiment; type: nucleic-acid assay; conditions: Salmonidae
Procedure, shortened: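 Salmon testes DNA was mixed with compound at [Drug]/[DNA] ratios of 0, 0.02 and 0.04 in 10 mM phosphate buffer, pH 7.2. Samples were oriented in a rotating cylindrical flow cuvette (0.14 cm path, 800 rpm), and linear dichroism spectra were recorded over roughly 250–450 nm.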

[5] = Photodamaging activity to ribonuclease irradiated with 2.5 J/cm'2 UV light assessed as increase in carbonyl content; type: physicochemical
Procedure, shortened: (§4)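 BSA or RNase A at 2 mg/mL in phosphate buffer was irradiated with the compound in a quartz cuvette for various times. Carbonyl content was measured spectrophotometrically after 2,4-dinitrophenylhydrazine derivatization.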

[6] = Photodamaging activity to bovine serum albumin irradiated with 2.5 J/cm'2 UV light assessed as increase in carbonyl content; type: physicochemical; conditions: cattle; procedure, shortened: as §4
Nucleic Acid [7] = assay: Binding affinity to UV irradiated pBR322 assessed as strand break by electrophoresis; type: nucleic-acid assay; conditions: Escherichia coli
Procedure, shortened: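 Plasmid irradiated with the compound. Aliquots were then incubated at 37 °C with Fpg or Endo III. Bands were quantified densitometrically and supercoiled (Form I) and open circular (Form II) fractions were calculated.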

Jurkat [8] = assay: Induction of lipid peroxidation in human Jurkat cells irradiated with 2.5 J/cm'2 assessed as increase in malondialdehyde production after 24 hrs by TBARS assay relative to untreated control; type: functional, cell-based
Procedure, shortened: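 Jurkat cells (500,000) were irradiated (2.5 J/cm²) with compound present and incubated 24 h. Supernatant was kept with BHT, and cells were lysed in 1% SDS, with protein measured by the Peterson method. Malondialdehyde was measured by thiobarbituric acid reaction (fluorescence, 553 nm) against a 1,1,3,3-tetraethoxypropane standard curve. Results are given as nmol TBARS normalized to protein.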

Jurkat [9] = assay: Induction of apoptosis in human Jurkat cells assessed as lysosomal dysfunction at 1 uM after 2 hrs post-irradiation with 2.5 J/cm'2 using acridine orange dye by flow cytometry; type: functional; procedure, shortened: as §3
Jurkat [10] = assay: Induction of apoptosis in human Jurkat cells assessed as lysosomal dysfunction at 2.5 uM after 2 hrs post-irradiation with 2.5 J/cm'2 using acridine orange dye by flow cytometry; type: functional
Procedure, shortened: (§5)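 Jurkat cells were irradiated (2.5 J/cm² UV-A) with the compound and collected 2 or 4 h later. They were resuspended in RPMI-1640 containing acridine orange 1 µM. Intact-lysosome cells were scored by red fluorescence on flow cytometry. Values are means ± SD of at least three independent experiments.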

Jurkat [11] = assay: Induction of apoptosis in human Jurkat cells assessed as lysosomal dysfunction at 2.5 uM after 4 hrs post-irradiation with 2.5 J/cm'2 using acridine orange dye by flow cytometry; type: functional; procedure, shortened: as §5
Jurkat [12] = assay: Induction of apoptosis in human Jurkat cells assessed as increase in mitochondrial ROS production at 1 uM after 6 hrs post-irradiation with 2.5 J/cm'2 by FACS analysis; type: functional
Procedure, shortened: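 Jurkat cells were irradiated (2.5 J/cm²) with compound present and collected 6 h later. They were resuspended in HBSS with hydroethidine and DCFDA (2.5 and 5, respectively) and held at 37 °C for 15 or 30 min. Flow cytometry used 488 nm excitation, reading 620 nm for HE and 530 nm for DCF, with at least 10,000 events. Values are mean ± SD, three independent experiments.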

Jurkat [13] = assay: Induction of apoptosis in human Jurkat cells assessed as increase in mitochondrial ROS production at 2.5 uM after 6 hrs post-irradiation with 2.5 J/cm'2 by FACS analysis; type: functional
Procedure, shortened: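 Jurkat cells were collected 6 h after UV-A irradiation (2.5 J/cm²) with the compound and resuspended in HBSS with hydroethidine 2.5 µM or DCFDA 5 µM. They were incubated at 37 °C for 15 or 30 min. Flow cytometry used 488 nm excitation, with emission at 620 nm (HE) or 530 nm (DCF), acquiring ≥10,000 events. Values are means ± SD of three independent experiments.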

Jurkat [14] = assay: Induction of apoptosis in human Jurkat cells assessed as induction of loss of membrane potential at 2.5 uM after 4 hrs post-irradiation with 20 J/cm'2 by flow cytometry; type: functional
Procedure, shortened: (§6)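 JC-1 probe at 1 µg/mL in HBSS was added to Jurkat cells spun down 2 or 4 h after UV-A irradiation with the compound. Green (FL1) and orange (FL2) fluorescence were read by flow cytometry, ≥10,000 events per sample. Values are means ± SD of at least three independent experiments.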

Jurkat [15] = assay: Induction of apoptosis in human Jurkat cells assessed as induction of loss of membrane potential at 2.5 uM after 2 hrs post-irradiation with 20 J/cm'2 by flow cytometry; type: functional; procedure, shortened: as §6
Jurkat [16] = assay: Induction of apoptosis in human Jurkat cells assessed as induction of loss of membrane potential at 2.5 uM after 4 hrs post irradiation with 20 J/cm'2 using JC1 staining by FACS; type: functional; procedure, shortened: as §6
Jurkat [17] = assay: Induction of apoptosis in human Jurkat cells assessed as induction of loss of membrane potential at 2.5 uM after 2 hrs post-irradiation with 20 J/cm'2 using JC1 staining by FACS; type: functional; procedure, shortened: as §6
Jurkat [18] = assay: Cell cycle arrest in human Jurkat cells assessed as accumulation in subG1 phase at 1 uM irradiated with 20 J/cm'2 after 24 hrs by flow cytometry; type: functional; procedure, shortened: as §2
[19] = Phototoxicity against human sNCTC-2544 cells irradiated with 3.75 J/cm'2 after 72 hrs by MTT assay; type: functional, cell-based; conditions: NCTC-2544, light or radiation study; procedure, shortened: as §1
[20] = Phototoxicity against human sNCTC-2544 cells irradiated with 2.5 J/cm'2 after 72 hrs by MTT assay; type: functional, cell-based; conditions: NCTC-2544, light or radiation study; procedure, shortened: as §1
MCF7 [21] = assay: Phototoxicity against human MCF7 cells irradiated with 3.75 J/cm'2 after 72 hrs by MTT assay; type: functional, cell-based; conditions: MCF7, light or radiation study; procedure, shortened: as §1
MCF7 [22] = assay: Phototoxicity against human MCF7 cells irradiated with 2.5 J/cm'2 after 72 hrs by MTT assay; type: functional, cell-based; conditions: MCF7, light or radiation study; procedure, shortened: as §1
LoVo [23] = assay: Phototoxicity against human LoVo cells irradiated with 3.75 J/cm'2 after 72 hrs by MTT assay; type: functional, cell-based; conditions: light or radiation study; procedure, shortened: as §1
LoVo [24] = assay: Phototoxicity against human LoVo cells irradiated with 2.5 J/cm'2 after 72 hrs by MTT assay; type: functional, cell-based; conditions: light or radiation study; procedure, shortened: as §1
K562 [25] = assay: Phototoxicity against human K562 cells irradiated with 3.75 J/cm'2 after 72 hrs by MTT assay; type: functional, cell-based; conditions: K562, light or radiation study; procedure, shortened: as §1
K562 [26] = assay: Phototoxicity against human K562 cells irradiated with 2.5 J/cm'2 after 72 hrs by MTT assay; type: functional, cell-based; conditions: K562, light or radiation study; procedure, shortened: as §1
Jurkat [27] = assay: Cell cycle arrest in human Jurkat cells assessed as accumulation in G1 phase at 1 uM irradiated with 25 J/cm'2 after 24 hrs by flow cytometry
Jurkat [28] = assay: Cell cycle arrest in human Jurkat cells assessed as accumulation in G2/M phase at 1 uM irradiated with 25 J/cm'2 after 24 hrs by flow cytometry

## O=c1ccc2ccc3occc3c2o1 [ANGELICIN]
Jurkat [1]
  IC50: 1000 nM
Jurkat [2]
  Activity: 46.7%
Jurkat [3]
  Activity: 6.63%
Nucleic Acid [4]
  Activity: Active
[5]
  Activity: Active
[6]
  Activity: Active
Nucleic Acid [7]
  Activity: Active
Jurkat [8]
  Activity: Dose-dependent effect
Jurkat [9]
  Activity: 9.82%
Jurkat [10]
  Activity: 15.03%
Jurkat [11]
  Activity: 50.85%
Jurkat [12]
  Activity: Active
Jurkat [13]
  Activity: 15.82%
Jurkat [14]
  Activity: 41.2%
Jurkat [15]
  Activity: 1.08%
Jurkat [16]
  Activity: 58.8%
Jurkat [17]
  Activity: 98.92%
Jurkat [18]
  Activity: 30.8%
[19]
  IC50: 900 nM
[20]
  IC50: 4200 nM
MCF7 [21]
  IC50: 1500 nM
MCF7 [22]
  IC50: 4400 nM
LoVo [23]
  IC50: 1500 nM
LoVo [24]
  IC50: 3600 nM
K562 [25]
  IC50: 1000 nM
K562 [26]
  IC50: 1200 nM
Jurkat [27]
  Activity: 12.3%
Jurkat [28]
  Activity: 10.2%
